Data: ChEMBL document CHEMBL4049387, “Combination of l-Carnitine with Lipophilic Linkage-Donating Gemcitabine Derivatives as Intestinal Novel Organic Cation Transporter 2-Targeting Oral Prodrugs” (J Med Chem, 2017)
The source made the active and inactive calls. The calls are words filed in the database; no cut-off is given here.

How the values were obtained:
[1] = biological target: T1, Organic cation/carnitine transporter 2 (Homo sapiens, UniProt O76082); assay: Ratio of drug transport assessed as OCTN2 transporter mediated drug uptake in human Caco2 cells at 100 uM in absence of L-carnitine to drug transport assessed as OCTN2 transporter mediated drug uptake in human Caco2 cells at 100 uM in presence of L-carnitine; assay type: ADME, cell-based; details: caco-2, 100 µM
T1 sequence (O76082 whole entry): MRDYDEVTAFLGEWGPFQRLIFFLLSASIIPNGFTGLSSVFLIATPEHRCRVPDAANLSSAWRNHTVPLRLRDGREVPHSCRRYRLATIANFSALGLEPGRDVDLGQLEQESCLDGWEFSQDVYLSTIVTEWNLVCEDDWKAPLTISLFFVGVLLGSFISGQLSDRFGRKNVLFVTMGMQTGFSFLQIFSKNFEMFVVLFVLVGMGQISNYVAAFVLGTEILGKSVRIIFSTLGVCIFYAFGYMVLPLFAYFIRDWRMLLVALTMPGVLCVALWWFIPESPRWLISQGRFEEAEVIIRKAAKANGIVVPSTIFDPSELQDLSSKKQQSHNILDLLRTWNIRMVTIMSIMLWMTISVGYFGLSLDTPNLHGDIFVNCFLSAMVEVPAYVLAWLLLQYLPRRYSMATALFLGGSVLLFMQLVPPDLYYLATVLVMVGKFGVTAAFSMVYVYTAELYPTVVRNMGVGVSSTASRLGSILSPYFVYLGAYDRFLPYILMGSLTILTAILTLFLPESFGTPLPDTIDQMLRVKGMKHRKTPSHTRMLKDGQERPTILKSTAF

[2] = biological target: T1, Organic cation/carnitine transporter 2; assay: Drug transport assessed as Vmax for OCTN2 transporter mediated drug uptake in human Caco2 cells after 10 mins by Eadie-Hofstee plot method; assay type: ADME, cell-based; details: caco-2, 10 min
[3] = Terminal half-life in Wistar rat at 50 mg/kg, po administered as single dose by UPLC-MS/MS method; assay type: ADME, organism-based; details: in vivo, read-out: beta t1/2 (converted)
Outline: (§1)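 Wistar rats, six per group, single oral dose equivalent to 50 mg/kg gemcitabine; separate group given gemcitabine iv at 7.5 mg/kg. Oral sampling at 5, 10, 15, 30 min and 1, 2, 4, 6, 8, 12, 24 h; iv at 15, 30 min and 2, 4, 8, 12, 24 h. Blood into THU-pretreated heparinized tubes, centrifuged 3000 × g 15 min, plasma at -80 °C. Prodrug and gemcitabine quantified by UPLC-MS/MS. F = AUCpo×Div/AUCiv/Dpo×100%.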

[4] = biological target: T1, Organic cation/carnitine transporter 2; assay: Ratio of drug transport assessed as OCTN2 transporter mediated cell permeability in human Caco2 cells at 25 uM in absence of L-carnitine to drug transport assessed as OCTN2 transporter mediated cell permeability in human Caco2 cells at 25 uM in presence of L-carnitine; assay type: ADME, cell-based; details: caco-2, 25 µM
Outline: (§2)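 Caco-2 cells seeded at 1.0×10^5 cells/well on 0.4 µm polycarbonate inserts, cultured 21 days in MEM; monolayers with TEER over 250 Ω·cm² used. Compound at 25 µM final in HBSS, added apically, with or without 100 µM L-carnitine, 37 °C. Basolateral samples taken at 15, 30, 45, 60, 90, 120 min. Analysed by UPLC-MS/MS to give Papp. Triplicate runs.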

BXPC-3 [5] = assay: Cytotoxicity against human BxPC3 cells assessed as decrease in cell viability after 48 hrs by MTT assay; assay type: functional, cell-based
Outline: (§3)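 BxPC-3 and Caco-2 cells exposed to compounds for 48 h. Viability read by MTT assay kit. IC50 calculated from dose-response.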

[6] = Tmax in Wistar rat at 50 mg/kg, po administered as single dose by UPLC-MS/MS method; assay type: ADME, organism-based; details: in vivo; outline: as §1
Rattus norvegicus [7] = assay: AUC (0 to 24 hrs) in Wistar rat at 50 mg/kg, po administered as single dose by UPLC-MS/MS method; assay type: ADME, organism-based; design: dose 50 mg/kg, time < 24 hr, route oral; details: in vivo; outline: as §1
[8] = Oral bioavailability in Wistar rat at 50 mg/kg administered as single dose in presence of L-carnitine by UPLC-MS/MS method; assay type: ADME, organism-based; details: in vivo, with L-carnitine
Outline: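 Rats dosed orally with prodrug at a gemcitabine-equivalent dose of 50 mg/kg, co-administered with 40 mM L-carnitine. Serial blood at 5 min–24 h into THU-pretreated heparinized tubes. Plasma measured by UPLC-MS/MS. Absolute bioavailability calculated against iv gemcitabine at 7.5 mg/kg.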

[9] = Half life in rat plasma at 5 uM by HPLC method; assay type: ADME, cell-free
Outline: (§4)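 Compound at 5 µM final in rat plasma, 20% rat hepatic homogenate or 20% rat intestinal homogenate at 37 °C for 24 h. Homogenates made by homogenizing 0.3 g saline-washed tissue in 1 mL saline, spun 13,000 rpm 4 °C 5 min. Sampled at intervals, analysed by HPLC. t1/2 = 0.693/k.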

[10] = Half life in pH 1.2 phosphate buffer at 5 uM by HPLC method; assay type: physicochemical
Outline: (§5)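 Compound dissolved at 5 µM in phosphate buffer (pH 1.2, 6.8 or 7.4), held at 37 °C for 24 h. Aliquots taken at intervals and analysed by HPLC. t1/2 = 0.693/k from linear regression of pseudo-first-order kinetics.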

[11] = Half life in rat hepatic homogenates at 5 uM by HPLC method; assay type: ADME, tissue-based, Liver; outline: as §4
[12] = Stability of the compound in pH 6.8 phosphate buffer at 5 uM by HPLC method; assay type: physicochemical; details: pH 6.8, 5 µM; outline: as §5
[13] = Half life in rat intestinal homogenates at 5 uM by HPLC method; assay type: ADME, tissue-based, Intestine; outline: as §4
[14] = biological target: T2, Organic cation/carnitine transporter 2 (Rattus norvegicus, UniProt O70594); assay: Ratio of drug transport assessed as OCTN2 transporter mediated effective permeability in rat duodenum at 76 uM in absence of L-carnitine to drug transport assessed as OCTN2 transporter mediated effective permeability in rat duodenum at 76 uM in presence of L-carnitine; assay type: ADME
T2 sequence (O70594 whole entry): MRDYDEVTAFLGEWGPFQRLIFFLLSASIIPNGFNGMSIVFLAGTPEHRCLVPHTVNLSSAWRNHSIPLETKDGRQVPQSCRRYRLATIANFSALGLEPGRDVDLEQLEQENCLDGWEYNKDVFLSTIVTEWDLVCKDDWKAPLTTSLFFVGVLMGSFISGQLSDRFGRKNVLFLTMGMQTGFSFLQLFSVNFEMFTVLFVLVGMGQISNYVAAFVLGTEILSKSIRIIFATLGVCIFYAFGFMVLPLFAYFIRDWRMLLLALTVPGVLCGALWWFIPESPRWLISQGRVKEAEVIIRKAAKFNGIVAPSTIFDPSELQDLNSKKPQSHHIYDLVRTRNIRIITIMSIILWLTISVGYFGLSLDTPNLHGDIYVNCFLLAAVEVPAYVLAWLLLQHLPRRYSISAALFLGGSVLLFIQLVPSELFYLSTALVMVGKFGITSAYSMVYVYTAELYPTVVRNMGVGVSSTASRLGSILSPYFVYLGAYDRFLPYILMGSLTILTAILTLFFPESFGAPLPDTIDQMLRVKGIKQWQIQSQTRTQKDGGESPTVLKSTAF

[15] = Drug level in Wistar rat portal blood at 50 mg/kg administered as single dose at 2 hrs by UPLC-MS/MS method; assay type: ADME, organism-based; details: read-out: Drug uptake
Outline: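 Rats given single oral dose equivalent to 50 mg/kg gemcitabine. Portal vein and systemic plasma sampled at 2 h. Prodrug and gemcitabine measured by UPLC-MS/MS.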

OCTN2 = assay: Ratio of drug transport in OCTN2 (unknown origin) expressing HEK293 cells assessed as transporter-mediated drug uptake at 25 uM to drug uptake in HEK293 cells at 25 uM; assay type: ADME, cell-based; details: human, HEK293 cells expressing OCTN2, against HEK293 cells
Outline: (§6)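 OCTN2-transfected HEK293 cells and mock HEK293 cells incubated with 25 µM compound at 37 °C for 15 min, then cellular uptake measured; n = 2.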

[16] = Half life in pH 7.4 phosphate buffer at 5 uM by HPLC method; assay type: physicochemical; outline: as §5
[17] = biological target: T1, Organic cation/carnitine transporter 2; assay: Ratio of drug transport assessed as OCTN2 transporter mediated drug uptake in human Caco2 cells at 1 to 800 uM in presence of Na+ to drug transport assessed as OCTN2 transporter mediated drug uptake in human Caco2 cells at 1 to 800 uM in presence of N-methyl-D-glucamine; assay type: ADME, cell-based; details: caco-2, 800 µM
[18] = biological target: T2, Organic cation/carnitine transporter 2; assay: Ratio of drug transport assessed as OCTN2 transporter mediated effective permeability in rat jejunum at 76 uM in absence of L-carnitine to drug transport assessed as OCTN2 transporter mediated effective permeability in rat jejunum at 76 uM in presence of L-carnitine; assay type: ADME
[19] = biological target: T1, Organic cation/carnitine transporter 2; assay: Drug transport assessed as OCTN2 transporter mediated cell permeability in human Caco2 cells across apical to basolateral side at 25 uM after 15 to 120 mins by UPLC-MS/MS method relative to gemcitabine; assay type: ADME, cell-based; details: caco-2, 25 µM; outline: as §2
[20] = Oral bioavailability in Wistar rat at 50 mg/kg administered as single dose by UPLC-MS/MS method; assay type: ADME, organism-based; details: in vivo; outline: as §1
[21] = Half life in pH 6.8 phosphate buffer at 5 uM by HPLC method; assay type: physicochemical; outline: as §5
Rattus norvegicus [22] = assay: AUC (0 to 24 hrs) in Wistar rat at 7.5 mg/kg, iv administered as single dose by UPLC-MS/MS method; assay type: ADME, organism-based; design: dose 7.5 mg/kg, time < 24 hr, route intravenous; details: in vivo; outline: as §1
[23] = Cmax in Wistar rat at 7.5 mg/kg, iv administered as single dose by UPLC-MS/MS method; assay type: ADME, organism-based; design: dose 7.5 mg/kg, route intravenous; details: in vivo; outline: as §1
[24] = Cmax in Wistar rat at 50 mg/kg, po administered as single dose by UPLC-MS/MS method; assay type: ADME, organism-based; design: dose 50 mg/kg, route oral; details: in vivo; outline: as §1
[25] = Drug uptake in HEK293 cells at 25 uM after 15 mins by UPLC-MS/MS method; assay type: ADME, cell-based; details: human, hek293, 0.25 h; outline: as §6
[26] = Tmax in Wistar rat at 7.5 mg/kg, iv administered as single dose by UPLC-MS/MS method; assay type: ADME, organism-based; details: in vivo; outline: as §1
BXPC-3 [27] = assay: Cytotoxicity against human BxPC3 cells assessed as decrease in cell viability at 0.1 to 200 uM after 48 hrs by MTT assay; assay type: functional, cell-based; outline: as §3
[28] = Terminal half-life in Wistar rat at 7.5 mg/kg, iv administered as single dose by UPLC-MS/MS method; assay type: ADME, organism-based; details: in vivo, read-out: beta t1/2 (converted); outline: as §1

Row | Compound | Ratio [1] | Vmax [2] [nmol/mg] | half-life [3] [h] | Ratio [4] | Activity (BXPC-3 [5]) | Tmax [6] [h] | AUC (Rattus norvegicus [7]) [ng·h/mL] | half-life at 5 µM [9] [h] | half-life at 5 µM [10] [h] | half-life at 5 µM [11] [h] | half-life at 5 µM [13] [h] | concentration at 2 h [15] [ng/mL] | half-life at 5 µM [16] [h] | fold change (FC) [19] | bioavailability [20] [%] | also measured
1 | C[N+](C)(C)CC(CC(=O)[O-])OC(=O)CCCCCCCCC(=O)Nc1ccn([C@@H]2O[C@H](CO)[C@@H](O)C2(F)F)c(=O)n1 (some centres not stated) | 2.2 to 3.7 | 0.3884 | 5.4 | 1.6 to 3.6 | Dose-dependent effect | 1.8 | 15900 |  |  |  |  |  |  |  |  | 
2 | C[N+](C)(C)CC(CC(=O)[O-])OC(=O)CCC(=O)Nc1ccn([C@@H]2O[C@H](CO)[C@@H](O)C2(F)F)c(=O)n1 (some centres not stated) | 2.2 to 3.7 | 0.2013 | 6.2 | 1.6 to 3.6 | Dose-dependent effect | 1 | 14900 | 3.7 | 5.5 | 15.5 | 50.9 | 2460 | 28.4 | 5 to 15 | 12 | bioavailability [8]: 6%; Stability [12]: Stable; Ratio [14]: 25; uptake ratio at 25 µM (OCTN2): 3 to 8; Ratio [17]: 2 to 10; Ratio [18]: 25
3 | C[N+](C)(C)CC(CC(=O)[O-])OC(=O)CCCCCCC(=O)Nc1ccn([C@@H]2O[C@H](CO)[C@@H](O)C2(F)F)c(=O)n1 (some centres not stated) | 2.2 to 3.7 | 0.4344 | 2.3 | 1.6 to 3.6 | Dose-dependent effect | 1.2 | 11100 |  |  |  |  |  |  | 5 to 15 |  | 
4 | CCCC(=O)Nc1ccn([C@@H]2O[C@H](CO)[C@@H](O)C2(F)F)c(=O)n1 |  |  | 4.3 |  |  | 1.9 | 9030 | 1.7 | 1 | 32.7 | 116 |  | 10.3 |  |  | half-life at 5 µM [21]: 45.9 h
5 | Nc1ccn([C@@H]2O[C@H](CO)[C@@H](O)C2(F)F)c(=O)n1 [GEMCITABINE] |  |  | 2.3 |  |  | 1.7 | 5620 |  |  |  |  | 199 |  |  | 3.2 | AUC (Rattus norvegicus [22]): 26700 ng·h/mL; Cmax [23]: 7100 ng/mL; Cmax [24]: 1320 ng/mL; Drug uptake [25]: Not Active; Tmax [26]: 0.5 h; Activity (BXPC-3 [27]): Active; half-life [28]: 4.4 h
